NR2E3 ag-1: NR2E3 agonists in two-hybrid cells, primary screen, cell-based, luminescence, CHO-S, Gal4-NCOR/VP16-NR2E3; inhibition of corepressor binding, % at 3.98 µM; hit rate 0.35% among 360,000; AID 602229, 2012; luciferase;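 active = inhibition above the mean of all tested compounds plus 3 SD, cut at about 70% in these data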;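 note: 0% = DMSO with NR2E3 transfected cells and 100% = cells lacking NR2E3 construct; higher means lower luciferase signal from less NR2E3 corepressor binding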
Target sequence (Q9Y5X4 whole entry, looked up, the tested form may be a part): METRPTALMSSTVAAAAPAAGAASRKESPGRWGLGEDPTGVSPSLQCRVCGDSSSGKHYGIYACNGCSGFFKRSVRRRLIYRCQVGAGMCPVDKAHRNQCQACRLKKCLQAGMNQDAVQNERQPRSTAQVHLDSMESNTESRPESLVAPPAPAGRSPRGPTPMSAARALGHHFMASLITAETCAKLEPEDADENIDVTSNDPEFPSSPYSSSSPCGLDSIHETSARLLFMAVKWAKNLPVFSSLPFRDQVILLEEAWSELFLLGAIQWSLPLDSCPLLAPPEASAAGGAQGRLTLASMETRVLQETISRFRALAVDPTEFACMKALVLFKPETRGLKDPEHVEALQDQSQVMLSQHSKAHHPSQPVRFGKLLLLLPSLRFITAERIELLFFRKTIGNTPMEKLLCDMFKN
T cell HTS: modulators of CD8 T cell-vesicle binding, primary screen, mouse 2C CD8+ T cells, flow cytometry; response (vesicle binding), % at 7 µM; 2C CD8+ T cell-vesicle binding; active compounds read low; hit rate 0.068% among 330,000;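 active = response, share of CD8 T cells binding vesicles, and their 90th percentile fluorescence all below set limits, cut at about 80% in these data, passing the limit was not always enough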;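 note: values below 100% mean blocked vesicle binding to the CD8+ T cells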
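incubation = binding step 1.5 h, 37 °C, antibody labelling 20 min, ice | test system = 2C mouse CD8+ T cells | read-out basis = percent CD8+ FL2 mean versus row control | controls = Peptide-free naked vesicles (low) and QL9 vesicles with 0.7% DMSO vehicle (high) | detection = flow cytometry of vesicle-bound cells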
GAA850 FXN act: FXN promoter activators, primary screen, cell-based, luciferase luminescence, HEK293 lucGAA850. HEK293 lucGAA850 FXN promoter luciferase reporter, 24 h; percent of 10 µM SAHA response. activation, % at 6 µM. hit rate 0.56% among 360,000. AID 540364, 2011;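 active = activation above the average of all compounds screened plus 3 SD, cutoff fixed separately per campaign, cut at about 7.5% in these data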;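 note: 0% = DMSO wells and 100% = 10 µM SAHA wells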
Myeloid diff MLP: induction of myeloid progenitor differentiation, primary screen, cell-based, flow cytometry, MLPCN library | ER-HoxA9 myeloid progenitors, lysozyme-GFP differentiation | calls only at 10 µM | hit rate 1% among 360,000 | AID 624256, 2012;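 active = normalized GFP-positive differentiation at or above the plate's own cutoff, the solvent-only control mean plus 3 SD; inconclusive = no clear call, values can overlap the other calls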;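 note: cells exposed to compound for four days before flow analysis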
NR2E3 ag-2: inhibitors of NR2E3-RetCOR corepressor binding, primary screen, NR2E3 agonist project, biochemical, TR-FRET, GST-NR2E3, biotin-RetCOR. AID 2300, 2010. Photoreceptor-specific nuclear receptor (Homo sapiens), Q9Y5X4. inhibition of corepressor binding, % at 4.78 µM. 1536-well. hit rate 0.12% among 320,000;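 active = percent inhibition above the cutoff of mean plus 3 SD of all tested compounds, set per screening campaign, cut at about 20% in these data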;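 note: 0% = DMSO wells and 100% = biotin wells as full block of FRET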
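System: GST-tagged NR2E3 plus biotinylated RetCOR corepressor; Buffer or medium: pH 7.5 Tris-based buffer; Probe or stimulus: RetCOR corepressor, biotinylated, 7 nM; Doses: compound at 4.8 µM, single dose; Schedule: 5 h incubation at 4 °C; Technique: time-resolved FRET; Evaluation: percent inhibition of TR-FRET ratio; Replication: one well per compound, singlicate testing.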
* hit, by the source's call; i = inactive; ? = inconclusive; . = no result shown; + = active, no number. Rows were chosen to be rich in hits. Some 2% of all compounds tested hit in one or more screens of this group.

SMILES | NR2E3 ag-1 | T cell HTS | GAA850 FXN act | Myeloid diff MLP | NR2E3 ag-2
O=c1[nH]c2cc3ccccc3cc2nc1-c1nnnn1C1CCCC1 | -46 | . | . | + | .
CCOc1ccccc1N1C(=O)c2ccc(S(=O)(=O)c3ccc(C(=O)O)cc3)cc2C1=O | -32 | 102 | -1 | i | 7
COC(=O)c1c(NC(=O)c2ccco2)sc2c1CCN(C(C)C)C2 | -26 | 357 | 0 | i | 5
COc1ccc(-c2noc(CN(C)C(=O)CCCN3C(=O)[C@H]4CC=CC[C@H]4C3=O)n2)cc1 | 7 | . | -1 | i | .
Nc1c(C(=O)O)sc2nc(-c3ccccc3)cc(-c3ccc(F)cc3)c12 | -26 | 411 | 0 | + | 6
CCOc1cc(/C=C/C(=O)OCC(=O)N(CC)C2CCS(=O)(=O)C2)cc(Cl)c1OC (stereo not given) | -37 | . | -1 | i | .
CCn1cc(C(=O)NCC(OC)OC)c(=O)c2cc(S(=O)(=O)N3CCC(C)CC3)ccc21 | -15 | 295 | -2 | + | 2
COc1ccc(Nc2c(-c3ccco3)nc3ccc(C)cn23)cc1 | -63 | 186 | 2 | + | -6
O=C(CNc1cccc([N+](=O)[O-])c1)N/N=C/c1ccc([N+](=O)[O-])o1 | -26 | 232 | -1 | + | 2
COc1ccc(CNC(=O)COC(=O)CCn2c(C)csc2=O)cc1OC | -2 | 498 | 2 | i | -2
CCn1c(-c2ccc[nH]c2=O)nc2ccccc21 | 8 | 250 | 1 | + | -3
Nc1c(C(=O)C2CC2)sc2nc(-c3cccs3)cc(C(F)(F)F)c12 | -10 | 596 | 0 | + | -1
CC(C)(C)c1ccc(CC(=O)N2CCC2(C)C(=O)NCc2ccc(Cl)cc2)cc1 (stereo not given) | -5 | . | 1 | i | .
COc1cc(CNCCc2ccc(S(N)(=O)=O)cc2)ccc1OCC(=O)N1CCCCC1 | 13 | 79* | 1 | i | 2
CN(C)c1ccc(/C=C(\C#N)C(=O)Nc2nc3c(s2)CCN(Cc2ccccc2)C3)cc1 | -27 | 392 | 1 | + | 1
CC(=O)C(Sc1ncnc2sc3c(c12)CCCC3)C(C)=O | -24 | 323 | 2 | i | 2
Cc1cc(N/N=C/c2ccc([N+](=O)[O-])o2)nc2ccccc12 | 9 | 279 | 4 | + | 0
Cc1ccc(-c2csc(C(O)c3ccc(F)c(F)c3)n2)cc1C (stereo not given) | 3 | . | -1 | i | .
CCc1ccc(/C(C)=N/NC(=O)CNC(=O)/C=C/c2ccco2)cc1 | -3 | 151 | 1 | i | 5
COCC(Cc1ccccc1)NC(=O)Cn1cc(C)c(=O)[nH]c1=O (stereo not given) | -31 | . | 0 | i | .
CCOc1ccc(NS(=O)(=O)c2ccc(C(=O)NCC(c3ccco3)N3CCCCC3)cc2)cc1 (stereo not given) | 2 | . | 1 | i | .
Cc1cccc(-n2ncc3c2CCCC3NC(=O)CCN2CCCO2)c1C (stereo not given) | -27 | 264 | 0 | i | 4
Cc1ccc(CNC(=O)CSc2nc3ccsc3c(=O)n2Cc2ccccn2)cc1 | -13 | 288 | 5 | i | 5
CCCC(=O)N(c1ccc(OCC)cc1)S(=O)(=O)c1ccc2c3c(cccc13)C(=O)N2C | 20 | 225 | 1 | + | -4
Cc1ccc(Cc2c(-c3ccc(Br)cc3)nc3cc(C)ccn23)cc1 | -97 | . | 3 | i | .
SMILES | NR2E3 ag-1 | T cell HTS | GAA850 FXN act | Myeloid diff MLP | NR2E3 ag-2
Cc1nc(N)sc1N=Nc1ccc(F)cc1 | -49 | 334 | 9.7* | i | 4
Nc1ccccc1Nc1ccccc1 | 18 | 146 | -1 | + | -1
COc1ccc(-c2cn(CCO)c(-c3ccc(Cl)nc3)n2)cc1 | -15 | 174 | 2 | i | 2
CC(C)CC1Nc2ncnc(N3CCN(c4ccccn4)CC3)c2N(Cc2ccc(Cl)cc2)C1=O (stereo not given) | 13 | 308 | 2 | i | .
COc1cccc(/C=C2\C(=O)C(=O)c3ccccc32)c1 | -22 | 228 | -1 | + | 0
CC(OC(=O)c1nn(C)c(=O)c2ccccc12)C(=O)Nc1ccc(S(N)(=O)=O)cc1 (stereo not given) | -18 | 244 | 1 | + | 2
COc1ccc(S(=O)(=O)Nc2c(O)c3ccccc3oc2=O)cc1 | -40 | 433 | 2 | + | -4
O=C1CC(Cc2ccccc2)C(=O)N1CCc1ccc2c(c1)OCO2 (stereo not given) | -18 | 297 | 5 | i | 0
CCOC(=O)c1sc(NC(=O)Nc2ccccc2F)nc1C | -28 | 173 | -10 | i | -2
O=C(Nc1ccc(S(=O)(=O)N2CCOCC2)cc1)C1CCN(S(=O)(=O)c2ccccc2)CC1 | -6 | 211 | 0 | i | 1
O=C(NCc1cc(C(F)(F)F)ccc1Cl)c1cccc2c1C(=O)c1ccc(N3CCC(Cc4ccccc4)CC3)cc1S2(=O)=O | 2 | 144 | 0 | + | .
CCOC(=O)C1C(c2ccccc2Cl)NC(=O)N(C)C1(O)C(F)(F)F (stereo not given) | 36 | 256 | 1 | + | 1
Cc1[nH]c(=O)[nH]c(=O)c1NC(=O)c1sc2nc3c(C)cccc3cc2c1N | -22 | 231 | 1 | + | -5
CCOc1ccc(OCCC(=O)OCC(=O)N2CCN(S(=O)(=O)c3ccc(Cl)cc3)CC2)cc1 | -30 | 624 | 9.7* | i | 4
COc1cc2c3nnc(-c4ccc(F)cc4)c-3cn(Cc3ccccc3)c2cc1OC | 18 | 261 | -2 | + | 3
COc1cc(-c2cc(-c3ccccc3)nc(SCC(=O)Nc3nccs3)c2C#N)cc(OC)c1OC | 11 | 338 | 3 | + | 9
CC1=Nc2cc(C(=O)O)ccc2Sc2ccc(Br)cc21 | -7 | 433 | 1 | i | 1
Clc1ccc(-n2cc(-c3ccc(Br)cc3)[n+]3c2CCCCC3)cc1 | 8 | 335 | -1 | i | -7
O=C(NCCCN1CCOCC1)c1ccc(Sc2ccc(Br)cc2)c([N+](=O)[O-])c1 | -12 | 0 | 2 | + | -1
N#CCCN1CCN(S(=O)(=O)c2ccc(S(=O)(=O)N3CCCCCC3)cc2)CC1 | -8 | i | 1 | i | 1
CCCCC(CC)CN=C(N)NC(N)=NCCCCCCN=C(N)NC(N)=NCC(CC)CCCC (stereo not given) | 90* | 475 | -10 | ? | -1
COc1ccc(CN2C[C@@H](CO)O[C@@H](n3cnc4c(NCc5ccc(F)cc5)ncnc43)C2)cc1 | -6 | . | -1 | i | .

High-throughput results: PubChem BioAssay, several laboratories
